# Source: PubChem
# Compounds with a hit are over-represented: about 1.9% of the library has one in this group of screens.
# IDE cell activ: activators of human insulin-degrading enzyme in cells; HEK cells, FAbeta-B cleavage, fluorescence polarization; 0% vehicle, 100% cell-free pure enzyme wells; activation, % at 5.96 µM; 340,000 tested, 0.073% active; AID 493087;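 active = activation above the mean of all tested compounds plus 3 SD, set per screening campaign, cut at about 17% in these data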
# procasp3 activ: activators of human procaspase-3; activation, % at 8.5 µM; P42574; recombinant procaspase-3 D3A, Ac-DEVD-pNA absorbance 405 nm; 330,000 tested, 0.11% active;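 active = activation above the mean of all tested compounds plus 3 SD, cut at about 21% in these data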;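 note: 0% = DMSO alone and 100% = DMSO wells spiked with extra 5 µM PC-3 D3A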
#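 Assay system: Procaspase-3 D3A mutant, all three cleavage aspartates alanine. Buffer or medium: Zinc-free HEPES saline buffer with Triton X-100. Times: 1 h compound preincubation, 2 h substrate hydrolysis at 25 °C. Measured by: 405 nm absorbance of p-nitroaniline, reads at 0 and 120 min. Read-out basis: percent activation relative to control range. Replicates: singlicate.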
# proCasp7 act: activates human procaspase-7, counter-screen for procaspase-3 activators; P55210; recombinant procaspase-7, Ac-DEVD-pNA absorbance 405 nm; D23A/D198A/D206A triple mutant, cannot self-cleave; scale: DMSO 0, 5 µM enzyme 100; activation, % at 8.5 µM; 330,000 tested, 0.093% active; AID 463210;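 active = percent activation above the screen-wide mean plus 3 SD, cut at about 25% in these data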
#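 buffer or medium = Zinc-free HEPES/NaCl buffer, pH 7.4 | material = Procaspase-7 triple mutant (PC-7 D3A) | input = 2 µM procaspase-7 mutant as dispensed | signal = Epi-absorbance of released pNA at 405 nm, two timepoints | timing = 1 h preincubation, 2 h reaction | replicates = singlicate compound testing | evaluation = % activation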
# PHOSPHO1 inh: inhibitors of human PHOSPHO1 phosphatase; Q8TCT1; 290,000 tested, 1.1% active; recombinant PHOSPHO1, absorbance phosphatase assay; AID 1565; inhibition, % at 13.3 µM; in the data active = inhibition above about 60%
# IDE cell inh: cellular human IDE inhibition; P14735; HEK cells, FAbetaB cleavage, fluorescence polarization; inhibition, % at 5.59 µM; 320,000 tested, 0.41% active; AID 434962;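 active = percent inhibition above the average of all tested compounds plus 3 SD, set per screening campaign, cut at about 16% in these data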;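 note: IDE supplied by intact live HEK cells; FP after avidin binding of uncleaved biotin substrate so inhibition keeps polarization high; 0% = DMSO wells and 100% = 60 µM reference IDE inhibitor Ii1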
# UBC13 inh: human UBC13 polyubiquitination inhibition; UBC13 polyubiquitin chain formation, TR-FRET; inhibition, % at 20 µM; AID 485273; 330,000 tested, 0.47% active; P61088; in the data active = inhibition above about 45%, passing the limit was not always enough
# IDE inh confirm: cellular human IDE inhibition, confirmation; shares compounds with IDE cell inh; inhibition, % at 5.59 µM; HEK cells, FAbetaB cleavage, fluorescence polarization; 1,200 tested, 51% active;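 active = mean inhibition across triplicate wells above the cutoff set by the earlier primary insulin-degrading enzyme screen, cut at about 16% in these data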;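 note: 0% = DMSO wells and 100% = 60 µM reference IDE inhibitor Ii1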
# HEK293 tox: kills HEK cells in IDE inhibitor counter-screen; HEK293 cytotoxicity, ATP luminescence; 1,200 tested, 28% active; AID 449730; inhibition, % at 5.59 µM; shares compounds with IDE cell inh; in the data active = inhibition above about 22%;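 note: 0% = vehicle wells and 100% = reference cytotoxic drug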
# FP fluor counter: fluorescent artifact in IDE inhibitor FP assay | shares compounds with IDE cell inh | 30 tested, under 10 active | AID 588718 | IC50, µM | FP counterscreen for fluorescent artifacts, IDE probe project; call rule not given here
# Starred values were filed as active, the others as inactive; nt = not tested or not shown.
SMILES,IDE cell activ,procasp3 activ,proCasp7 act,PHOSPHO1 inh,IDE cell inh,UBC13 inh,IDE inh confirm,HEK293 tox,others
CCOc1ccc2nc3sc(C(=O)N4CCN(C)CC4)c(N)c3cc2c1,2,-14,-5,-16,13,-2,nt,nt,
CSC1=NSC2=NC(=O)/C(=C\c3coc4ccccc4c3=O)C(=N)N12,-63,-6,-16,-7,43*,nt,46*,6,
O=C(COC(=O)c1ccc[n+]([O-])c1)Nc1ccc(Cl)cc1[N+](=O)[O-],3,1,1,nt,-3,-8,nt,nt,
CN1CCN(C2=CC3=CC(=C(C#N)C#N)CCC3CC2)CC1 (stereo unspecified),13,nt,nt,32,nt,nt,nt,nt,
CCCn1c(N)c(C(=O)CSc2nnc(-c3cccs3)n2C2CC2)c(=O)[nH]c1=O,2,5,9,nt,8,0,nt,nt,
CCC(CC)c1nnc(NC(=O)CN2C(=O)c3ccccc3C2=O)s1,1,-1,-4,-146,0,6,nt,nt,
CC1CCCC(NC(=O)COc2ncnc3ccccc23)C1C (stereo unspecified),3,-2,-9,nt,1,-4,nt,nt,
CCCCN1C(=N)N([C@@H](CCC)CN2CCC[C@H]2CN2C(N)=NC[C@@H]2Cc2ccccc2)C[C@H]1[C@H](C)CC,0,4,-5,nt,-3,37,nt,nt,
Oc1ccc(C[C@@H]2CNCCN2CC2CCCCC2)cc1,5,-4,-8,nt,5,7,nt,nt,
COc1ccc(OC)c(S(=O)(=O)N(C(C)=O)c2ccc3oc(=O)sc3c2)c1,-10,-26,-34,-5,6,5,nt,nt,
CCOC(=O)C1(Cc2ccccc2)CCCN(Cc2ccncc2)C1 (stereo unspecified),-6,7,-7,1,-4,-9,nt,nt,
CCc1ccc(-c2nc(SCC(=O)NC3CCS(=O)(=O)C3)n[nH]2)cc1 (stereo unspecified),3,-3,6,nt,3,-1,nt,nt,
O=C(O)c1ccc2c(=O)n3c(nc2c1)/C(=C/c1cccc(Cl)c1Cl)CCCC3,1,5,8,-10,18*,-4,3,1,
O=C(COC(=O)c1cccnc1Cl)Nc1nc(-c2ccccc2)cs1,-15,-3,-3,4,26*,16,6,12,
O=C(Nc1cccc(C(F)(F)F)c1)c1csc(Cc2cccc(C(F)(F)F)c2)n1,nt,nt,nt,nt,nt,nt,nt,nt,FP fluor counter=>55
CCOc1cc(/C=C2\SC(=S)N(NS(=O)(=O)c3ccc(C)cc3)C2=O)ccc1O,-32,-2,-11,nt,35*,-52,84*,9,
COc1cc(/C=C2\SC(=S)N(NS(=O)(=O)c3ccc(C)cc3)C2=O)ccc1O,-96,-11,3,17,72*,-86,161*,12,
COc1cccc2sc(Nc3nc4ccc(NC(C)=O)cc4s3)nc12,-16,-64,-38,6,24*,nt,7,117*,
CN(C)c1ccc(/C=C/C(=O)c2cccnc2)cc1,-108,-25,-25,60*,30*,-342,43*,11,
O=C1C=CC(=O)C(C2=C3C(=O)N(CCc4ccccc4)CC(=O)N3CCC2)=C1,nt,-17,-47,2,40*,-13,10,124*,
Oc1c(Cl)cc(Cl)cc1/C=C/c1ccc2cccc(O)c2n1,-54,1,7,-46,33*,-33,54*,15,
O=C(Nc1ccc2oc(-c3cccnc3)nc2c1)c1ccc2c(c1)OCCO2,-19,6,5,35,18*,-20,18*,13,FP fluor counter=>55
O=C(O)Cc1sc(N/N=C\c2ccncc2)nc1-c1ccccc1,-67,-23,-47,32,40*,-15,32*,10,
Cn1ncc(Cl)c1C(=O)NC1CCCC1,3,-6,3,nt,1,-9,nt,nt,
